Assay results as given in PMC4212002 (Molecular Pharmaceutics, 2014).
Positions of bridges follow the written chain, without caps; N, C: chain ends. Residues, ends and D or L forms follow the SMILES beside them.

Experiments:
U87MG cells = assay: U87MG cell uptake assay; assay type: cell-based, human; conditions: for cell uptake (% of added radioactivity): 37 kBq/well, mean ± SD, triplicate
Method in brief: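 U87MG cells were grown in high-glucose DMEM with 10% FBS and 1% pen-strep (37 °C, 5% CO2) and trypsinised at 70–80% confluence. Cells (1 × 10^5/well) attached overnight and were PBS-washed, then exposed to 37 kBq radiotracer per well in medium ± 2 μg/well c(RGDyK) at 37 or 4 °C for 15–120 min. Cells were washed, lysed in 1.0 M NaOH and γ-counted as % added activity. Two experiments, triplicate wells.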

[1] = In vitro stability in PBS buffer; assay type: physicochemical; conditions: 0.01 M PBS pH 7.4, 1 h, room temperature, 3.7–5.55 MBq, radio-HPLC
Method in brief: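 The radiotracer was reconstituted in PBS and sterile-filtered (0.22 μm) before incubation. After incubation, samples were analysed by radio-HPLC. Percent intact peptide was obtained by quantifying the peaks for intact peptide and for degradation products.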

U87MG tumor-bearing mice [2] = assay: Small animal PET imaging quantification; assay type: in vivo, mouse; conditions: U87MG xenograft mice, within 2 h p.i.
Method in brief: (§1)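 Female nude mice carried s.c. U87MG shoulder xenografts of 0.5–1 cm, n = 4 per group. About 3.7 MBq (100 μCi) of radiotracer was given via tail vein, with or without ~330 μg c(RGDyK) coinjected. Mice were scanned on a small-animal PET at 0.5, 1 and 2 h p.i. under isoflurane (5% induction, 2% maintenance in 100% O2). Images were reconstructed by OSEM 2D and regional uptake quantified as %ID/g.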

[3] = Small animal PET imaging quantification; assay type: in vivo, mouse; conditions: mouse, tumor, iv, 3.7 MBq, total radioactivity
Method in brief: as §1

U87MG tumor-bearing mice [4] = assay: Biodistribution study; assay type: in vivo, mouse; conditions: U87MG xenograft nude mice, i.v., 2.5 h p.i., mean ± SD n = 4
Method in brief: (§2)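 Female athymic nude mice bore s.c. right-shoulder xenografts (~1 × 10^7 U87MG cells in 100 μL PBS, grown 2–3 weeks to 0.5–1 cm). The radiofluorinated peptide (1.85–3.7 MBq) was given via tail vein; mice were killed 0.5–2.5 h p.i. Tissues were weighed and γ-counted and expressed as %ID/g, n = 4 per group. A blocking group was coinjected with 330 μg c(RGDyK) and examined at 2.5 h.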

Biodistribution study = assay type: in vivo, mouse; conditions: nude, mouse, iv, total radioactivity
Method in brief: as §2

integrin αiibβ3 = conditions: cited from earlier work
integrin α5β1 = conditions: cited from earlier work
[5] = system: integrin αvβ3 (U87MG cells); conditions: read-out: U87MG IC50; binding to U87MG cells; ref 22 and 23; cited from earlier work
integrin αvβ5 = conditions: cited from earlier work
integrin αvβ3 = integrin αvβ3 (Homo sapiens, UniProt P05106+P06756); conditions: cited from earlier work
Chain of integrin αvβ3 (P06756 31-889): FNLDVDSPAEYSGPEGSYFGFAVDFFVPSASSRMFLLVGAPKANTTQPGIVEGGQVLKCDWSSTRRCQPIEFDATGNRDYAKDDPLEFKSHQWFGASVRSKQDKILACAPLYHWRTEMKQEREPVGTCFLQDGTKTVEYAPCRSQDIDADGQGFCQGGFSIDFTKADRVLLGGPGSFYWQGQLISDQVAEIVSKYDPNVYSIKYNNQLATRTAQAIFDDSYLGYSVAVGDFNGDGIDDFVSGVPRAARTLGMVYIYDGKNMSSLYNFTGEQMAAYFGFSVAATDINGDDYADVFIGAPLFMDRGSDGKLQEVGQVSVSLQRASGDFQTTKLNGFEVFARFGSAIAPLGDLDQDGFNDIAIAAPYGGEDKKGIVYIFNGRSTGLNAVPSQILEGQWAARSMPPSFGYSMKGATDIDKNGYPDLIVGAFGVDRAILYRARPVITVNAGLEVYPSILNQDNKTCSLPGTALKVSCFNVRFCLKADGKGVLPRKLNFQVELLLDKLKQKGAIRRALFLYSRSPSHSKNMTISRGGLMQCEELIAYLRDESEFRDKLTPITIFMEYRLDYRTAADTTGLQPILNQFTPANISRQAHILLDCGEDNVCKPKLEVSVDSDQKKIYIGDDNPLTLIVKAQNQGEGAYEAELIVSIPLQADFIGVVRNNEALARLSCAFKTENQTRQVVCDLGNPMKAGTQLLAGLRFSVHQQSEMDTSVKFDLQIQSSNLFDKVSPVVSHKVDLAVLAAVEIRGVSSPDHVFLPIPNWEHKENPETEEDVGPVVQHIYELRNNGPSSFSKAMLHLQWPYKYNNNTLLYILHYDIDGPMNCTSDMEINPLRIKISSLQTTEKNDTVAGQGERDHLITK
Chain of integrin αvβ3 (P06756 891-992): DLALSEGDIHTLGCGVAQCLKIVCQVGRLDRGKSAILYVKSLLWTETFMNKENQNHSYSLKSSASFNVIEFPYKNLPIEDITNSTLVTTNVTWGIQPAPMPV
Chain of integrin αvβ3 (P05106 27-718): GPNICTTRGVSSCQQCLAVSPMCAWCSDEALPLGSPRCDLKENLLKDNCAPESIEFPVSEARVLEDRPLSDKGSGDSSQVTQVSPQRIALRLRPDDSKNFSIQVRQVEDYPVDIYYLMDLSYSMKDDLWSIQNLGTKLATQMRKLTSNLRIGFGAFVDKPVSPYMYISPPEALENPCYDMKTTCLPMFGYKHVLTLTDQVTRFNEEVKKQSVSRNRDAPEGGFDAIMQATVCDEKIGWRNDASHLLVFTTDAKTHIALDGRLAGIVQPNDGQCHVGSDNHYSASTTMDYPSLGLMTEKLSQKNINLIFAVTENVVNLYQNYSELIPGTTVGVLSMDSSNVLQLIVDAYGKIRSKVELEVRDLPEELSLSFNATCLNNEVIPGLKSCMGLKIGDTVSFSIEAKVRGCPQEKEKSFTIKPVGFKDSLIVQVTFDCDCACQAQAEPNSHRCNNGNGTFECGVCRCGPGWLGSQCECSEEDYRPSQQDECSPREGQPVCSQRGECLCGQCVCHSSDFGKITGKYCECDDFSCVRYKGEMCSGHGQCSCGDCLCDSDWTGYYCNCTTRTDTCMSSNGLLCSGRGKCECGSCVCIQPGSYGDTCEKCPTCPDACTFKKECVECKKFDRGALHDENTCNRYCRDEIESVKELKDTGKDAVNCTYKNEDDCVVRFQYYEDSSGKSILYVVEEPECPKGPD

Q: Which “accumulation in cells at 37 °C compared to 4 °C” value (U87MG cells) does the source give for `CSCC[C@@H]1NC(=O)[C@H](CC(=O)O)NC(=O)CNC(=O)[C@H](CCCNC(=N)N)NC(=O)[C@H](C)NC(=O)[C@H](CCC(=O)O)NC(=O)[C@H](CCCNC(=N)N)NC(=O)[C@@H]2CSSC[C@@H]3NC(=O)[C@H](CO)NC(=O)[C@H]([C@@H](C)O)NC(=O)[C@@H]4CCCN4C(=O)[C@H](C)NC(=O)[C@H](Cc4c[nH]c5ccccc45)NC(=O)[C@H](CC(=O)O)NC(=O)CNC(=O)[C@H](CCCNC(=N)N)NC(=O)CNC(=O)[C@H](CCC(N)=O)NC(=O)[C@@H]4CCCN4C(=O)[C@@H](NC(=O)CNC(=O)C(C)F)CSSC[C@H](NC(=O)CNC(=O)[C@H](C)NC(=O)[C@H](CC(C)C)NC(=O)[C@H](CSSC[C@@H](C(=O)NCC(N)=O)NC(=O)[C@H]([C@@H](C)O)NC(=O)[C@H](CCCNC(=N)N)NC(=O)[C@@H]4CCCN4C1=O)NC(=O)[C@H](CC(=O)O)NC(=O)[C@H](CO)NC(=O)[C@H](CC(=O)O)NC(=O)[C@H](CCC(N)=O)NC(=O)[C@H](CO)NC3=O)C(=O)N[C@@H](C(C)C)C(=O)N2` (stereo partly shown) [^18F-FP–3-4A] here?
A: 2–3 fold

Q: And the “inhibition of cell uptake by excess c(RGDyK)” value (U87MG cells; 4 °C, 1 h, 2 μg/well c(RGDyK))?
A: 31.82%

Q: And the “cell uptake (% of added radioactivity)” value (U87MG cells; 4 °C, 15 min)?
A: 0.32 ± 0.02%

Q: What about the “cell uptake (% of added radioactivity)” value (U87MG cells; 4 °C, 30 min) of the same compound?
A: 0.41 ± 0.11%

Q: And the “cell uptake (% of added radioactivity)” value (U87MG cells; 4 °C, 60 min)?
A: 0.44 ± 0.05%

Q: What about the “cell uptake (% of added radioactivity)” value (U87MG cells; 4 °C, 120 min) of the same compound?
A: 0.51 ± 0.04%

Q: And the “cell uptake (% of added radioactivity)” value (U87MG cells; 37 °C, 15 min)?
A: 0.71 ± 0.07%

Q: And the “cell uptake (% of added radioactivity)” value (U87MG cells; 37 °C, 30 min)?
A: 0.90 ± 0.04%

Q: And the “cell uptake (% of added radioactivity)” value (U87MG cells; 37 °C, 60 min)?
A: 1.44 ± 0.04%

Q: What about the “cell uptake (% of added radioactivity)” value (U87MG cells; 37 °C, 120 min) of the same compound?
A: 1.50 ± 0.07%

Q: What about the “intact probe after incubation in PBS” value [1] of the same compound?
A: completely intact

Q: And the “in vivo defluorination (bone uptake on PET)” value (U87MG tumor-bearing mice [2])?
A: no observable defluorination

Q: What about the tissue uptake at 0.5 h [3] of the same compound?
A: 3.87 ± 0.66 %ID/g

Q: What about the liver uptake (U87MG tumor-bearing mice [4]) of the same compound?
A: 0.29 % ID/g

Q: What about the tissue to tissue ratio at 0.5 h (Biodistribution study; tumor and blood) of the same compound?
A: 5.94 ± 0.94

Q: And the tissue to tissue ratio at 1 h (Biodistribution study; tumor and blood)?
A: 4.39 ± 0.82

Q: What about the tissue to tissue ratio at 2.5 h (Biodistribution study; tumor and blood) of the same compound?
A: 3.12 ± 0.55

Q: What about the tissue to tissue ratio at 0.5 h (Biodistribution study; tumor and kidney) of the same compound?
A: 0.57 ± 0.19

Q: What about the tissue to tissue ratio at 1 h (Biodistribution study; tumor and kidney) of the same compound?
A: 0.6 ± 0.12

Q: And the tissue to tissue ratio at 2.5 h (Biodistribution study; tumor and kidney)?
A: 0.72 ± 0.15

Q: And the tissue to tissue ratio at 0.5 h (Biodistribution study; tumor and liver)?
A: 5.55 ± 0.63

Q: And the tissue to tissue ratio at 1 h (Biodistribution study; tumor and liver)?
A: 5.69 ± 0.88

Q: What about the tissue to tissue ratio at 2.5 h (Biodistribution study; tumor and liver) of the same compound?
A: 3.15 ± 0.74

Q: And the tissue to tissue ratio at 0.5 h (Biodistribution study; tumor and lung)?
A: 2.22 ± 0.45

Q: And the tissue to tissue ratio at 1 h (Biodistribution study; tumor and lung)?
A: 1.44 ± 0.31

Q: What about the tissue to tissue ratio at 2.5 h (Biodistribution study; tumor and lung) of the same compound?
A: 1.64 ± 0.01

Q: And the tissue to tissue ratio at 0.5 h (Biodistribution study; tumor and muscle)?
A: 10.8 ± 1.52

Q: What about the tissue to tissue ratio at 1 h (Biodistribution study; tumor and muscle) of the same compound?
A: 10.1 ± 1.22

Q: What about the tissue to tissue ratio at 2.5 h (Biodistribution study; tumor and muscle) of the same compound?
A: 3.47 ± 0.07

Q: What about the tissue to tissue ratio at 0.5 h (Biodistribution study; tumor and pancreas) of the same compound?
A: 12 ± 1.94

Q: And the tissue to tissue ratio at 1 h (Biodistribution study; tumor and pancreas)?
A: 6.06 ± 0.54

Q: What about the tissue to tissue ratio at 2.5 h (Biodistribution study; tumor and pancreas) of the same compound?
A: 3.96 ± 1.24

Q: What about the tissue to tissue ratio at 0.5 h (Biodistribution study; tumor and spleen) of the same compound?
A: 4.28 ± 0.4

Q: And the tissue to tissue ratio at 1 h (Biodistribution study; tumor and spleen)?
A: 2.63 ± 0.32

Q: What about the tissue to tissue ratio at 2.5 h (Biodistribution study; tumor and spleen) of the same compound?
A: 1.83 ± 0.16

Q: What does the source list for `CSCC[C@@H]1NC(=O)[C@H](CC(=O)O)NC(=O)CNC(=O)[C@H](CCCNC(=N)N)NC(=O)[C@H](C)NC(=O)[C@H](CCC(=O)O)NC(=O)[C@H](CCCNC(=N)N)NC(=O)[C@@H]2CSSC[C@@H]3NC(=O)[C@H](CO)NC(=O)[C@H]([C@@H](C)O)NC(=O)[C@@H]4CCCN4C(=O)[C@H](C)NC(=O)[C@H](Cc4c[nH]c5ccccc45)NC(=O)[C@H](CC(=O)O)NC(=O)CNC(=O)[C@H](CCCNC(=N)N)NC(=O)CNC(=O)[C@H](CCC(N)=O)NC(=O)[C@@H]4CCCN4C(=O)[C@@H](NC(=O)CN)CSSC[C@H](NC(=O)CNC(=O)[C@H](C)NC(=O)[C@H](CC(C)C)NC(=O)[C@H](CSSC[C@@H](C(=O)NCC(N)=O)NC(=O)[C@H]([C@@H](C)O)NC(=O)[C@H](CCCNC(=N)N)NC(=O)[C@@H]4CCCN4C1=O)NC(=O)[C@H](CC(=O)O)NC(=O)[C@H](CO)NC(=O)[C@H](CC(=O)O)NC(=O)[C@H](CCC(N)=O)NC(=O)[C@H](CO)NC3=O)C(=O)N[C@@H](C(C)C)C(=O)N2` [3-4A] (H-GCPQGRGDWAPTSCSQDSDCLAGCVCREARGDMPRTCG-NH2; disulfide 2-24, 14-26, 20-37; C-terminus assumed)?
A: binding affinity for integrin αiibβ3 (integrin αiibβ3): lower affinity; binding affinity for integrin α5β1 (integrin α5β1): lower affinity; IC50 [5]: 5 ± 2 nM; binding affinity to integrin αvβ5 (integrin αvβ5): high binding affinity; binding affinity to integrin αvβ3 (integrin αvβ3): high binding affinity
